Cneo AK release = causes C. neoformans cell lysis; adenylate kinase release luminescence, 4 h; normalised: neutral wells 0, clomiphene wells 100; lysis activity, % at 15 µM; 360,000 tested, 0.2% active;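 active means mean lysis activity across replicates of at least 80%, whatever share of replicates individually reach that level; inactive means mean lysis activity below 80%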
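Test system: log-phase Cryptococcus neoformans yeast cells. Input: 5 × 10^6 yeast cells/mL. Medium: fresh YPD growth medium. Doses: single dose. Incubation: static 4 h at 37 °C with compound, 1 h detection. Measured by: luminescent adenylate kinase detection reagent. Read-out: signal increase indicating cell lysis. Benchmarks: Clomiphene.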
PglD inh = blocks C. jejuni PglD acetyltransferase activity. purified PglD enzyme, DTNB colorimetric CoA detection. 360,000 tested, 0.098% active. inhibition, % at 12.5 µM; in the data active means inhibition above about 16%, passing the limit was not always enough; inconclusive means no clear call, values can overlap the other calls
Mot1-301 SUMO = inhibitors of SUMOylation pathway: yeast Mot1-301 growth rescue | S. cerevisiae Mot1-301 growth rescue, ATP luminescence, 38.5C; percent above DMSO median, 100 means doubled | growth rescue, % at 18.8 µM | 320,000 tested, 1% active | AID 2716;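 active means every valid replicate shows activation above 250% relative to neutral control wells; inactive means the rest, any valid replicate at or below 250%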;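 further: OY570 slx delta 5 strain wells were the positive control but not used for scaling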
Ecoli rRNA inh = selective bacterial rRNA inhibition in E. coli. E. coli WT GFP vs humanized-ribosome RFP mutants, fluorescence, 24 h; stronger effect = lower value; DMSO median 0, no signal -100. GFP signal change (wild-type ribosome), % (concentration not given with the values). 350,000 tested, 1.6% active. AID 720706;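 active means significant combined selectivity score with lowered wild-type GFP, culture density cut under 30%, mutant RFP and density less affected; inactive means any of these conditions unmet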
Yeast superoxide = caloric restriction mimetics inhibiting age-related superoxide in yeast; S. cerevisiae aged cells, superoxide DHE fluorescence; stronger effect = lower value; 330,000 tested, 0.18% active; superoxide response (% of plate mean), % at 10 µM;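 active means superoxide response under a set limit, about three screen SD below normal, cut at about 65% in these data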;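 further: yeast aged for seven days with compound at 30 °C before DHE staining; 100% = average MFI of all compound-treated wells on the plate with controls excluded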
AID977621 = growth inhibition of wild-type GFP E. coli, dose response, H69 mutant RFP, cherry-pick | E. coli wild-type GFP strain growth, fluorescence, 24 h | shares compounds with Ecoli rRNA inh | 1,900 tested, under 10 active | activity change, negative = inhibition at 50 µM;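 active means Wild-type ribosome reporter drop at least double the humanized mutant ribosome reporter drop, growth loss under a set limit; inconclusive means no clear call, values can overlap the other calls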;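 further: wild-type GFP and H69 mutant RFP strains grown together 50/50 in each well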
AID977628 = growth of wild-type and h24-humanized E. coli strains – h24 mutant RFP vs wild-type GFP, cherry-pick, dose response. shares compounds with Ecoli rRNA inh. E. coli WT GFP strain growth, fluorescence, 24 h. activity change, negative = inhibition at 50 µM. 1,900 tested, under 10 active. AID 977628;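 active means compound lowering the normal-ribosome reporter at least twice as much as the humanized-ribosome reporter, growth loss under a set limit; inconclusive means no clear call, values can overlap the other calls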;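 further: wild-type GFP and h24 humanized RFP strains co-cultured 1 to 1 per well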
An asterisk follows results filed as active; ? = inconclusive; nt = no result shown; ! = not confirmed by another sample. In the library only some 2.2% were active in any assay of this set; here they are far more common.

SMILES	Cneo AK release	PglD inh	Mot1-301 SUMO	Ecoli rRNA inh	Yeast superoxide	AID977621	AID977628
CCOc1ncccc1C(=O)OCC(=O)Nc1cccc(S(N)(=O)=O)c1	12	-3	-17	7	98	nt	nt
C[C@H](CO)N1C[C@H](C)[C@H](CN(C)C(=O)c2ccccn2)Oc2cc(C#CC3CC3)ccc2S1(=O)=O	1	-3	nt	0	nt	nt	nt
CO[C@H]1CN(C)C(=O)c2cc(NC(=O)c3ccccc3)ccc2OC[C@@H](C)N(C(C)=O)C[C@@H]1C	-6	-2	nt	nt	nt	nt	nt
COc1ccc(NC(=O)CCC(=O)c2cccs2)cc1S(=O)(=O)Nc1ccc(Cl)cc1	nt	nt	7	-19*	99	-15	nt
Cc1cccc(C)c1NC(=O)CNC(=O)C(C)N1CCN(c2cccc(Cl)c2)CC1 (stereo not given)	-1	1	-6	-22*	103	nt	-16
Cc1ccc(CCN2C(=O)c3ccccc3C2C(=O)NCc2cccnc2)cc1 (stereo not given)	-3	6	-19	-38*	108	7.8	?
Cc1ccc(C(=O)C2Oc3ccccc3C3CC(c4ccc(C)cc4)=NN23)cc1 (stereo not given)	1	-3	52	-17*	95	4	0.038
COc1cccc(NC(=O)N[C@H]2CC[C@@H](CC(=O)N3CCCCC3)O[C@H]2CO)c1	-17	14	nt	1	nt	nt	nt
CCOc1cccc2sc(N(CCN(CC)CC)C(=O)c3ccc(S(=O)(=O)N4CCCCC4)cc3)nc12	nt	nt	-14	-4	90	nt	nt
COc1cccc(CN(C)Cc2nc(Cc3ccccc3Cl)no2)c1	nt	nt	182	-26*	94	-17	?
COc1ccc2c3c(n(C)c2c1)[C@@H](CO)N(S(=O)(=O)c1ccc(C)cc1)CC31CN(S(=O)(=O)c2ccc(C)cc2)C1	nt	nt	nt	-2	nt	nt	nt
O=C(C[C@@H]1C[C@H]2c3cc(NC(=O)C4CCOCC4)ccc3O[C@H]2[C@H](CO)O1)NCCc1ccccc1	-7	1	nt	0	nt	nt	nt
C[C@@H]1CN([C@@H](C)CO)C(=O)c2cc(C#CC3CC3)cnc2O[C@@H]1CN(C)Cc1ccccn1	2	2	nt	7	nt	nt	nt
CC(=O)N(CCC1(c2ccc(C)cc2)CCOC(C(C)C)C1)Cc1ccco1 (stereo not given)	0	0	27	-20*	89	-14	nt
COc1ccccc1NS(=O)(=O)c1cc(NC(=O)CNC(=O)c2ccccc2)ccc1C	5	0	22	-20*	103	?	nt
Cc1ccc(-n2nnnc2SCC(=O)NC2CCCc3ccccc32)cc1 (stereo not given)	8	4	1	-30*	116	2.9	nt
CCc1nc2ccccc2c(C(=O)OCC(=O)NC(=O)c2cccn2C)c1C	0	2	-4	-24*	117	?	-4.1
O=C(O)C1CCCCC1C(=O)NCCc1c[nH]c2ccccc12 (stereo not given)	-2	-8	-1	nt	93	nt	nt
Cc1ccc2oc(=O)n(CCOc3ccccc3)c2c1	nt	nt	-5	18	97	nt	nt
O=C(Cn1c(C(=O)NCc2ccco2)cc2sccc21)c1ccccc1	-1	-10	-9	-23*	98	-21	?
Cc1cc(C)c(NC(=O)C(C)c2cccc(C(=O)c3ccccc3)c2)c(C)c1 (stereo not given)	nt	nt	10	-17*	113	-2.7	nt
COCC#Cc1cnc2c(c1)C(=O)N([C@H](C)CO)C[C@@H](C)[C@@H](CN(C)S(C)(=O)=O)O2	-1	10	nt	4	nt	nt	nt
CCCNC(=O)N1CC2(C1)CN(C(=O)CC)[C@H](CO)c1[nH]c3cc(OC)ccc3c12	nt	nt	nt	4	nt	nt	nt
C[C@@H]1CN([C@H](C)CO)C(=O)c2cccc(NC(=O)c3ccncc3)c2O[C@@H]1CN(C)S(=O)(=O)c1ccc(Cl)cc1	-1	0	nt	-23*	nt	nt	?
COc1ccccc1NS(=O)(=O)c1cc(N/C(=N/S(=O)(=O)c2ccccc2)c2ccc(F)cc2)ccc1Cl	1	6	nt	-10	nt	nt	nt
SMILES	Cneo AK release	PglD inh	Mot1-301 SUMO	Ecoli rRNA inh	Yeast superoxide	AID977621	AID977628
CCN(CC)CCOc1cccc(C(C)C)c1	2	1	245	nt	100	nt	nt
CS(=O)(=O)N1CC2CCCN2c2ccc(C(F)(F)F)cc21 (stereo not given)	1	4	213	-33*	90	-1.4	-2.8
O=C(CSc1nnc(-c2ccccc2F)n1C1CC1)Nc1cccnc1Cl	-4	6	1	-16*	104	-8.9	-6.6
COc1cccc(S(=O)(=O)N2CCCCN3[C@H](CO)[C@H](c4ccc(C#CC(C)C)cc4)[C@@H]3C2)c1	-1	-4	nt	-4	nt	4.6	nt
COc1cc(SC)ccc1C(=O)N(Cc1ccccc1)c1ccccn1	-4	4	1	-19*	96	-7.6	-8.2
C[C@@H]1CCCCO[C@@H](CN(C)Cc2ccccc2)[C@@H](C)CN([C@@H](C)CO)C(=O)c2cc(NS(=O)(=O)c3ccc(Cl)cc3)ccc2O1	5	-3	nt	-6	nt	nt	nt
CCCCNC(=O)C[C@@H]1C[C@@]2(C(=O)OC)CCCCC=C2N(Cc2ccccc2)C1=O	nt	nt	nt	-22*	nt	-5.4	nt
Cc1cccc(OCc2nc(C#N)c(N3CC(C)CC(C)C3)o2)c1 (stereo not given)	2	0	-8	-9	98	nt	nt
CCN(CC(=O)Nc1cccc(C#N)c1)CC(=O)Nc1cccc(OC)c1	4	nt	22	-22*	99	-3.5	nt
COc1cc2c(cc1OC)C(c1cccc(OC)c1OC)CC(=O)N2 (stereo not given)	0	1	4	nt	96	nt	nt
S=C(Nc1ccccc1)N1CCn2cccc2C1c1cccnc1 (stereo not given)	nt	nt	47	13	115	nt	nt
Cc1cccc(N2CCN(Cc3cc(=O)n4ccsc4n3)CC2)c1C	-2	-3	-6	nt	97	nt	nt
CC(=O)N1[C@H](CNC(=O)C2CC2)[C@@H](c2ccc(-c3ccccc3)cc2)[C@@H]1CO	15	4	nt	-6	nt	nt	nt
CC(C)NC(=O)N(C)C[C@@H]1Oc2ccc(NS(C)(=O)=O)cc2C(=O)N([C@H](C)CO)C[C@H]1C	-10	-5	nt	1	nt	nt	nt
N#Cc1ccsc1NC(=O)CSc1nnc(NC2CC2)s1	-4	4	nt	-12*	nt	-13	-8.7
CC(C)Nc1nnc(SCC(=O)Nc2sccc2C#N)s1	-1	4	-22	-25*	97	nt	?
